Experimental data taken from the M2OR odorant receptor database.

Assays:
Conditions in all cases: stereoisomer not certain
UniProt Q8VF52 = target: T1, UniProt Q8VF52
T1 sequence (whole entry): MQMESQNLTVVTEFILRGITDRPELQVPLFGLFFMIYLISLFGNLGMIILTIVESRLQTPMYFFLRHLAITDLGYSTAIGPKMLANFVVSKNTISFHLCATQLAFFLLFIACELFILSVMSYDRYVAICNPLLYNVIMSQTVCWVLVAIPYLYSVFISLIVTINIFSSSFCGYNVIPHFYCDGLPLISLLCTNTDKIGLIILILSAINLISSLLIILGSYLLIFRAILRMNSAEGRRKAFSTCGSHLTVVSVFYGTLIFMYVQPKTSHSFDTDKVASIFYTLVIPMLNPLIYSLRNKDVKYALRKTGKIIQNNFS
In short: (§1)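 Each entry records the cell line, G-protein, co-transfected protein and tags used. Methods varied with the source, often transient luciferase assays in mammalian cell lines. A receptor–molecule pair is called responsive (active) if the original authors judged its signal statistically different from baseline and non-responsive (inactive) otherwise.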

UniProt Q8VFG6 = target: T2, UniProt Q8VFG6
T2 sequence (whole entry): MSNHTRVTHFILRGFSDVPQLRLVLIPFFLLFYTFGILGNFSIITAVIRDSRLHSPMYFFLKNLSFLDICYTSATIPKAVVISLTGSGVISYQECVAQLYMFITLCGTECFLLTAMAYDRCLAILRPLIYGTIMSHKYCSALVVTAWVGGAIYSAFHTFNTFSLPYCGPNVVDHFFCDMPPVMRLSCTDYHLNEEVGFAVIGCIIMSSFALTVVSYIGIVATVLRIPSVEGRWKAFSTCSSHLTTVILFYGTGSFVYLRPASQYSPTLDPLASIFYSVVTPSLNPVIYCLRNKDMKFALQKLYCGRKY
In short: as §1

UniProt Q8VFM8 = target: T3, UniProt Q8VFM8
T3 sequence (whole entry): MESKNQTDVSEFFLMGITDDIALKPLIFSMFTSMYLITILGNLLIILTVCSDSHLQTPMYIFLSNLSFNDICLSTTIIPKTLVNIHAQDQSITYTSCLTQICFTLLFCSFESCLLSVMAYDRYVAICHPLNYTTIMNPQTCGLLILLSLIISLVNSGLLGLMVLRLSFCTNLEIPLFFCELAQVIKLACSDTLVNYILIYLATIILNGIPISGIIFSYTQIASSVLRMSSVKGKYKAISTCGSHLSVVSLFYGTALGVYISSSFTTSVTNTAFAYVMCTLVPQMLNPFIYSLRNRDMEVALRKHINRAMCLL
In short: as §1

UniProt Q8VFP5 = target: T4, UniProt Q8VFP5
T4 sequence (whole entry): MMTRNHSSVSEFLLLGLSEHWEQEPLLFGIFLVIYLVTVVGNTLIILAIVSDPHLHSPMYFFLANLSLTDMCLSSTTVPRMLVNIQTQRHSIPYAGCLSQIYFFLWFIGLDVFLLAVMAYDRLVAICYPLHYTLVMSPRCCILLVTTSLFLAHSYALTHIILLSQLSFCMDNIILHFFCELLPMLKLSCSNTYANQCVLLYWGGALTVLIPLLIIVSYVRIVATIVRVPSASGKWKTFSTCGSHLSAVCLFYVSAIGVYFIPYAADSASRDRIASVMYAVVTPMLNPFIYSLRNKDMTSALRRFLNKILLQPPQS
In short: as §1

UniProt Q8VFZ6 = target: T5, UniProt Q8VFZ6
T5 sequence (whole entry): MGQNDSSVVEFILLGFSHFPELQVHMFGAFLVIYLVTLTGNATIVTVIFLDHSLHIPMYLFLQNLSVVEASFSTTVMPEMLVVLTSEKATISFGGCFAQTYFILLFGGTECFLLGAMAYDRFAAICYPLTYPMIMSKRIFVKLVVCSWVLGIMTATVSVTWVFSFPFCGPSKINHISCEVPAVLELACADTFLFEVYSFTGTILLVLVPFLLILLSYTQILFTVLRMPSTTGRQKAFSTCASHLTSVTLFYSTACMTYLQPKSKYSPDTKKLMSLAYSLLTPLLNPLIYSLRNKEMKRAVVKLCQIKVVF
In short: as §1

UniProt Q8VG01 = target: T6, UniProt Q8VG01
T6 sequence (whole entry): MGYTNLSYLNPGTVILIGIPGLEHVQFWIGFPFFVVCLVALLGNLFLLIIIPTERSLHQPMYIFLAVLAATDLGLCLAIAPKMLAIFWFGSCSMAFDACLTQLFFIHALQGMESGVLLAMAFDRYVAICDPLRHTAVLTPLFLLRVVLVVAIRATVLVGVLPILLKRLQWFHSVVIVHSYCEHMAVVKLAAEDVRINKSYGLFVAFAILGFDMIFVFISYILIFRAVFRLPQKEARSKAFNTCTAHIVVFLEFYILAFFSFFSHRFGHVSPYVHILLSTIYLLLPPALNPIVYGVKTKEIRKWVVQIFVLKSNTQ
In short: as §1

UniProt Q8VG22 = target: T7, UniProt Q8VG22
T7 sequence (whole entry): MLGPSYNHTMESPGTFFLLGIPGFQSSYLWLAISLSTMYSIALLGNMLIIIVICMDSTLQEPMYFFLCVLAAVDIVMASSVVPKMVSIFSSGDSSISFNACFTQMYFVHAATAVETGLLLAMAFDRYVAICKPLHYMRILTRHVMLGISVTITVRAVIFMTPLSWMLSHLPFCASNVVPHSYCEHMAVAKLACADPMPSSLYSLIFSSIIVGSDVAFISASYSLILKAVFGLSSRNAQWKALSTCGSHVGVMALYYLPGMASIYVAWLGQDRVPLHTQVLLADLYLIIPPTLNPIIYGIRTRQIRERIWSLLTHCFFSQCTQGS
In short: as §1

UniProt Q8VG27 = target: T8, UniProt Q8VG27
T8 sequence (whole entry): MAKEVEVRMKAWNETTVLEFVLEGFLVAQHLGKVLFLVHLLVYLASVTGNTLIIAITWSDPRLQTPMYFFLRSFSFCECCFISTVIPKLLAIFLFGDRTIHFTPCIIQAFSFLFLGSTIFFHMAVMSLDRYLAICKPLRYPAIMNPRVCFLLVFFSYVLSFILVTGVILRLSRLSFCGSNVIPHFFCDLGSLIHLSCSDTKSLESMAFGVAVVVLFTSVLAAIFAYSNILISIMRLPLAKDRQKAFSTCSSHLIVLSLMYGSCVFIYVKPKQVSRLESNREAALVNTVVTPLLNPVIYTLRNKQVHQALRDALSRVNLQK
In short: as §1

UniProt Q8VG49 = target: T9, UniProt Q8VG49
T9 sequence (whole entry): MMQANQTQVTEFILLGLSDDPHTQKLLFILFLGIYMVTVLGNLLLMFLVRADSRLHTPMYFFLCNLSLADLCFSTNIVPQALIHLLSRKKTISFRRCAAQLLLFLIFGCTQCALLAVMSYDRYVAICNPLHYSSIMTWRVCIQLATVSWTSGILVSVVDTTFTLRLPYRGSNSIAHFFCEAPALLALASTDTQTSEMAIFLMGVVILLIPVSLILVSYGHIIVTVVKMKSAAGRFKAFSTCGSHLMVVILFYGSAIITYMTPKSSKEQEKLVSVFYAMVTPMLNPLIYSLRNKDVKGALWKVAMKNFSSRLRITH
In short: as §1

UniProt Q8VG53 = target: T10, UniProt Q8VG53
T10 sequence (whole entry): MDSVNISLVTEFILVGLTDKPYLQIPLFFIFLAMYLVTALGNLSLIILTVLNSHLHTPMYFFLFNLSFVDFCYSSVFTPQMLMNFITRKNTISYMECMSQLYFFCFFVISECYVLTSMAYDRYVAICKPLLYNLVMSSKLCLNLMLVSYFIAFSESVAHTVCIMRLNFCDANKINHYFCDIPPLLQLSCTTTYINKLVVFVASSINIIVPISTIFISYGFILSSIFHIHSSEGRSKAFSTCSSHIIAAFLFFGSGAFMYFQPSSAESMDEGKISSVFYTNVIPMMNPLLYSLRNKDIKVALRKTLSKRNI
In short: as §1

UniProt Q8VG64 = target: T11, UniProt Q8VG64
T11 sequence (whole entry): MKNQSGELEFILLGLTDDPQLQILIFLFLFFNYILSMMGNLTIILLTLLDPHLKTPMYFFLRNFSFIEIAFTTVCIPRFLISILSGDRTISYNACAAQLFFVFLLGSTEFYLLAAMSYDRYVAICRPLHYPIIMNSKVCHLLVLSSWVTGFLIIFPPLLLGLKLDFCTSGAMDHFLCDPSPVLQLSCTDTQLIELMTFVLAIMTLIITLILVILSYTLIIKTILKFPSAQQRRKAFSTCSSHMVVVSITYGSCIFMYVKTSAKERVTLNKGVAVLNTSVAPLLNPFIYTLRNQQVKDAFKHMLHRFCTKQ
In short: as §1

UniProt Q8VG77 = target: T12, UniProt Q8VG77
T12 sequence (whole entry): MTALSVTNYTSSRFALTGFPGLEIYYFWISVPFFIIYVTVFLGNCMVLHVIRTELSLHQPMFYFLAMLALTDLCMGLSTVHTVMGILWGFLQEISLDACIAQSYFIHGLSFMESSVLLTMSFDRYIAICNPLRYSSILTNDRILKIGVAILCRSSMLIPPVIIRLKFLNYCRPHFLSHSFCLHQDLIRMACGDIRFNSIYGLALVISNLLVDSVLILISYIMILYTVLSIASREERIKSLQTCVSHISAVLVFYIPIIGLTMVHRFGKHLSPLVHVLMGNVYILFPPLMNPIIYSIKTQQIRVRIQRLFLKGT
In short: as §1

UniProt Q8VG96 = target: T13, UniProt Q8VG96
T13 sequence (whole entry): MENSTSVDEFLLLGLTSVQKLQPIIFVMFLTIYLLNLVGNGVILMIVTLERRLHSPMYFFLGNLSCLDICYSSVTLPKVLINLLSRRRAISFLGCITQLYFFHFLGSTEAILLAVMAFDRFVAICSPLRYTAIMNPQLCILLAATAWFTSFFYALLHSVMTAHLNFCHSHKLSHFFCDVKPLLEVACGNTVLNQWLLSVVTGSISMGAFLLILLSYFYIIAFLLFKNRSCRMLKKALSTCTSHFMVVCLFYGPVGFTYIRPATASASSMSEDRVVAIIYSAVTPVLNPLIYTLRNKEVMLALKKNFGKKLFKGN
In short: as §1

UniProt Q8VGB9 = target: T14, UniProt Q8VGB9
T14 sequence (whole entry): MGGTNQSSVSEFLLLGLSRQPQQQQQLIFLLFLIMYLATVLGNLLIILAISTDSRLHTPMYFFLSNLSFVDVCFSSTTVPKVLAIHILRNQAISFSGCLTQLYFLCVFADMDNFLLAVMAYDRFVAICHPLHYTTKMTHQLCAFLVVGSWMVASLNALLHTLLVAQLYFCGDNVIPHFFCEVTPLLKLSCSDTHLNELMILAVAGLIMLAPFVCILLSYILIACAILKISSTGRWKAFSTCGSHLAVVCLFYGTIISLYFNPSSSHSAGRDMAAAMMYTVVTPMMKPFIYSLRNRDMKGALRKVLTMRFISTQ
In short: as §1

UniProt Q8VGC6 = target: T15, UniProt Q8VGC6
T15 sequence (whole entry): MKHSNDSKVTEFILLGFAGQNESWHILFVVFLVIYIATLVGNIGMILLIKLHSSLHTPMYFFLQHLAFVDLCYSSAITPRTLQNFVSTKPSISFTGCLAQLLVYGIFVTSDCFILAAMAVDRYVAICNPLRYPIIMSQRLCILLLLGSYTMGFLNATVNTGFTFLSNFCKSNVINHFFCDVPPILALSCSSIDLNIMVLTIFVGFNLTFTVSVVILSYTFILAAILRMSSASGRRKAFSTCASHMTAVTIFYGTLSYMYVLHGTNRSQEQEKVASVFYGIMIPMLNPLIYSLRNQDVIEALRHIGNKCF
In short: as §1

UniProt Q8VGD7 = target: T16, UniProt Q8VGD7
T16 sequence (whole entry): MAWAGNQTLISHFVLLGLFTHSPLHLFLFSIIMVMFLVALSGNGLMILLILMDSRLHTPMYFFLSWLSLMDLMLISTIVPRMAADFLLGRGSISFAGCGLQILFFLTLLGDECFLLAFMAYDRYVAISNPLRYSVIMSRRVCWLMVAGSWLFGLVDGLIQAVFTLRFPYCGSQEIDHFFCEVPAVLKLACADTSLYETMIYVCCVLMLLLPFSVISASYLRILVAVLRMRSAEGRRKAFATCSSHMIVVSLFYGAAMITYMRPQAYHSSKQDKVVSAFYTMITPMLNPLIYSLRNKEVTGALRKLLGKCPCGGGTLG
In short: as §1

UniProt Q8VGH1 = target: T17, UniProt Q8VGH1
T17 sequence (whole entry): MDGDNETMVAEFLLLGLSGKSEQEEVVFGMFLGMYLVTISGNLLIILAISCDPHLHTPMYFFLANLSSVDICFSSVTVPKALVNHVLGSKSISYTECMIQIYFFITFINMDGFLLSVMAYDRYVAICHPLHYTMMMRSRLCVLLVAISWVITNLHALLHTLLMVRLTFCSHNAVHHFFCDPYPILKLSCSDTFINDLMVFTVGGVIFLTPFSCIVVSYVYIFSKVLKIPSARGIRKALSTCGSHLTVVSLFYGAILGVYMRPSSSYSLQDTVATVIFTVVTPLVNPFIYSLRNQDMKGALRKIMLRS
In short: as §1

UniProt Q8VGJ1 = target: T18, UniProt Q8VGJ1
T18 sequence (whole entry): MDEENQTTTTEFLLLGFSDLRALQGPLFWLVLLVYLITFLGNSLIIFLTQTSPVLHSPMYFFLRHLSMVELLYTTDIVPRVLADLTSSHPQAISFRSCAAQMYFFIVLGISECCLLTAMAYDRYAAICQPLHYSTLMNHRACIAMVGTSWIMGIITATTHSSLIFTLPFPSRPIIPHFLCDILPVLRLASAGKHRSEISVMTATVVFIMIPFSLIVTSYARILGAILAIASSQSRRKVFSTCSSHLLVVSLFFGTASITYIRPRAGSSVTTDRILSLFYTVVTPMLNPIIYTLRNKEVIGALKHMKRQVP
In short: as §1

UniProt Q8VGJ3 = target: T19, UniProt Q8VGJ3
T19 sequence (whole entry): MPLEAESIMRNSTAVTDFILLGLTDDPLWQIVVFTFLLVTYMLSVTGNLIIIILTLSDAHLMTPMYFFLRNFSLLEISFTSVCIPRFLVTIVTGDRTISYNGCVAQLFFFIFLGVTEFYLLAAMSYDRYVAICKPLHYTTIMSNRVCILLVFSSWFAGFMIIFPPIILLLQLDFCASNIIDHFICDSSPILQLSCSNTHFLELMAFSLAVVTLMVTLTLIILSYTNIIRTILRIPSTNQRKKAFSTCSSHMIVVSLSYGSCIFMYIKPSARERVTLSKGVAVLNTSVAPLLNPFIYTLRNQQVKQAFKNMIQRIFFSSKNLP
In short: as §1

Measured: odorant receptor agonist call

C=CCOC(=O)Cc1ccccc1
active: UniProt Q8VFG6 | UniProt Q8VFZ6 | UniProt Q8VGC6
inactive: all other assays above

C=C(C)C1CC=C(C=O)CC1 (centres undefined)
active: UniProt Q8VGB9
inactive: UniProt Q8VF52 | UniProt Q8VFM8 | UniProt Q8VFP5 | UniProt Q8VG01 | UniProt Q8VG27 | UniProt Q8VG53 | UniProt Q8VG64 | UniProt Q8VGC6 | UniProt Q8VGJ3
